Measured values taken from ChEMBL document CHEMBL1649395, “Synthesis and antibacterial activity of novel ketolides with 11,12-sulfur contained aryl alkyl side chains” (2011).
In brackets after ≈: the same amount, converted by molar mass.

Tests used:
Type in all cases: functional
[1] = system: Streptococcus pneumoniae; assay: Antibacterial activity against erythromycin-susceptible Streptococcus pneumoniae 07H252 by broth microdilution method
Summary of the method: (§1)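 Strains were ATCC reference strains or clinical isolates from China's national antimicrobial resistance surveillance network (MOHNARIN). In vitro activity was measured by broth microdilution following NCCLS recommendations. Results are reported as minimum inhibitory concentration (MIC) in mg/L.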

[2] = system: Streptococcus pyogenes; assay: Antibacterial activity against erythromycin-resistant Streptococcus pyogenes 03-233 by broth microdilution method
Summary of the method: (§2)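 Clinical isolates were supplied by China's Ministry of Health National Antimicrobial Resistance Investigation Net (MOHNARIN). Activity was reported as minimum inhibitory concentration (MIC), determined by broth microdilution following NCCLS recommendations.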

[3] = system: Streptococcus pyogenes; assay: Antibacterial activity against erythromycin-susceptible Streptococcus pyogenes 07U084 by broth microdilution method; summary of the method: as §1
[4] = system: Streptococcus pneumoniae; assay: Antibacterial activity against erythromycin-susceptible Streptococcus pneumoniae ATCC 49619 by broth microdilution method; summary of the method: as §1
[5] = system: Streptococcus pneumoniae; assay: Antibacterial activity against erythromycin-resistant Streptococcus pneumoniae 07P390 by broth microdilution method; summary of the method: as §2
[6] = system: Staphylococcus epidermidis; assay: Antibacterial activity against methicillin-susceptible Staphylococcus epidermidis 07C134 by broth microdilution method; summary of the method: as §2
[7] = system: Streptococcus pyogenes; assay: Antibacterial activity against erythromycin-resistant Streptococcus pyogenes 01-533 by broth microdilution method; summary of the method: as §2
[8] = system: Haemophilus influenzae; assay: Antibacterial activity against erythromycin-susceptible Haemophilus influenzae 07O394 by broth microdilution method; summary of the method: as §1
[9] = system: Staphylococcus epidermidis; assay: Antibacterial activity against methicillin-susceptible Staphylococcus epidermidis 07T202 by broth microdilution method; summary of the method: as §1
[10] = system: Staphylococcus epidermidis; assay: Antibacterial activity against methicillin-resistant Staphylococcus epidermidis 07R066 by broth microdilution method; summary of the method: as §2
[11] = system: Haemophilus influenzae; assay: Antibacterial activity against erythromycin-susceptible Haemophilus influenzae 07O339 by broth microdilution method; summary of the method: as §1
[12] = system: Haemophilus influenzae; assay: Antibacterial activity against erythromycin-susceptible Haemophilus influenzae ATCC 49247 by broth microdilution method; summary of the method: as §1
[13] = system: Streptococcus pneumoniae; assay: Antibacterial activity against erythromycin-resistant Streptococcus pneumoniae 07D201 by broth microdilution method; summary of the method: as §2
[14] = system: Streptococcus pyogenes; assay: Antibacterial activity against erythromycin-susceptible Streptococcus pyogenes 07U086 by broth microdilution method; summary of the method: as §1
[15] = system: Staphylococcus aureus; assay: Antibacterial activity against methicillin-susceptible Staphylococcus aureus ATCC 29213 by broth microdilution method; summary of the method: as §1
[16] = system: Staphylococcus aureus; assay: Antibacterial activity against methicillin-susceptible Staphylococcus aureus ANS46 by broth microdilution method; summary of the method: as §1
[17] = system: Staphylococcus epidermidis; assay: Antibacterial activity against methicillin-resistant Staphylococcus epidermidis 07A066 by broth microdilution method; summary of the method: as §2
[18] = system: Haemophilus influenzae; assay: Antibacterial activity against erythromycin-susceptible Haemophilus influenzae 07O114 by broth microdilution method; summary of the method: as §1

SMILES | MIC [1] [µg/mL] | MIC [2] [µg/mL] | MIC [3] [µg/mL] | MIC [4] [µg/mL] | MIC [5] [µg/mL] | MIC [6] [µg/mL] | MIC [7] [µg/mL] | MIC [8] [µg/mL] | MIC [9] [µg/mL] | MIC [10] [µg/mL] | MIC [11] [µg/mL] | MIC [12] [µg/mL] | MIC [13] [µg/mL] | MIC [14] [µg/mL] | MIC [15] [µg/mL] | MIC [16] [µg/mL] | MIC [17] [µg/mL] | MIC [18] [µg/mL]
CC[C@H]1OC(=O)[C@H](C)C(=O)[C@H](C)[C@@H](O[C@@H]2O[C@H](C)C[C@H](N(C)C)[C@H]2O)[C@@](C)(OC)C[C@@H](C)C(=O)[C@H](C)[C@H]2N(CCCSc3nnnn3-c3ccccc3)C(=O)O[C@]12C | 1 (≈ 1.2 µM) | > 32 | 0.125 (≈ 0.15 µM) | 0.125 (≈ 0.15 µM) | 0.5 (≈ 0.602 µM) | 0.5 (≈ 0.602 µM) | 2 (≈ 2.41 µM) | 32 (≈ 38.5 µM) | > 32 | 0.25 (≈ 0.301 µM) | 32 (≈ 38.5 µM) | 16 (≈ 19.3 µM) | > 32 | 0.125 (≈ 0.15 µM) | 0.25 (≈ 0.301 µM) | > 32 | 0.5 (≈ 0.602 µM) | 16 (≈ 19.3 µM)
CC[C@H]1OC(=O)[C@H](C)C(=O)[C@H](C)[C@@H](O[C@@H]2O[C@H](C)C[C@H](N(C)C)[C@H]2O)[C@@](C)(OC)C[C@@H](C)C(=O)[C@H](C)[C@H]2N(CCCSc3nnnn3C)C(=O)O[C@]12C | 8 (≈ 10.4 µM) | > 32 | 0.062 (≈ 0.0806 µM) | 0.031 (≈ 0.0403 µM) | 0.5 (≈ 0.65 µM) | 0.25 (≈ 0.325 µM) | 1 (≈ 1.3 µM) | 8 (≈ 10.4 µM) | > 32 | > 32 | 8 (≈ 10.4 µM) | 8 (≈ 10.4 µM) | > 32 | 0.062 (≈ 0.0806 µM) | 0.25 (≈ 0.325 µM) | > 32 | 1 (≈ 1.3 µM) | 8 (≈ 10.4 µM)
CC[C@H]1OC(=O)[C@H](C)C(=O)[C@H](C)[C@@H](O[C@@H]2O[C@H](C)C[C@H](N(C)C)[C@H]2O)[C@@](C)(OC)C[C@@H](C)C(=O)[C@H](C)[C@H]2N(CCCSc3nc(-c4ccccc4)cs3)C(=O)O[C@]12C | 0.5 (≈ 0.591 µM) | 32 (≈ 37.8 µM) | 0.25 (≈ 0.295 µM) | 0.25 (≈ 0.295 µM) | 0.25 (≈ 0.295 µM) | 0.5 (≈ 0.591 µM) | 1 (≈ 1.18 µM) | 32 (≈ 37.8 µM) | 32 (≈ 37.8 µM) | 0.5 (≈ 0.591 µM) | 32 (≈ 37.8 µM) | 16 (≈ 18.9 µM) | 8 (≈ 9.45 µM) | 0.25 (≈ 0.295 µM) | 0.5 (≈ 0.591 µM) | 32 (≈ 37.8 µM) | 0.5 (≈ 0.591 µM) | 32 (≈ 37.8 µM)
CC[C@H]1OC(=O)[C@H](C)C(=O)[C@H](C)[C@@H](O[C@@H]2O[C@H](C)C[C@H](N(C)C)[C@H]2O)[C@@](C)(OC)C[C@@H](C)C(=O)[C@H](C)[C@H]2N(CCCSc3nccs3)C(=O)O[C@]12C | 0.5 (≈ 0.649 µM) | > 32 | ≤ 0.016 | 0.031 (≈ 0.0403 µM) | 0.25 (≈ 0.325 µM) | 0.125 (≈ 0.162 µM) | 0.5 (≈ 0.649 µM) | 4 (≈ 5.19 µM) | > 32 | 0.062 (≈ 0.0805 µM) | 4 (≈ 5.19 µM) | 4 (≈ 5.19 µM) | > 32 | ≤ 0.016 | 0.125 (≈ 0.162 µM) | > 32 | 0.125 (≈ 0.162 µM) | 4 (≈ 5.19 µM)
CC[C@H]1OC(=O)[C@H](C)C(=O)[C@H](C)[C@@H](O[C@@H]2O[C@H](C)C[C@H](N(C)C)[C@H]2O)[C@@](C)(OC)C[C@@H](C)C(=O)[C@H](C)[C@H]2N(CCCSc3nc4cc(OC)ccc4s3)C(=O)O[C@]12C | – | – | 0.062 (≈ 0.0729 µM) | 0.125 (≈ 0.147 µM) | – | 0.25 (≈ 0.294 µM) | – | 16 (≈ 18.8 µM) | 16 (≈ 18.8 µM) | 0.25 (≈ 0.294 µM) | 16 (≈ 18.8 µM) | 16 (≈ 18.8 µM) | – | 0.062 (≈ 0.0729 µM) | 0.5 (≈ 0.588 µM) | > 16 | 0.5 (≈ 0.588 µM) | 16 (≈ 18.8 µM)
CCCc1cnc(SCCCN2C(=O)O[C@]3(C)[C@@H](CC)OC(=O)[C@H](C)C(=O)[C@H](C)[C@@H](O[C@@H]4O[C@H](C)C[C@H](N(C)C)[C@H]4O)[C@@](C)(OC)C[C@@H](C)C(=O)[C@H](C)[C@@H]23)nc1 | – | – | 0.125 (≈ 0.155 µM) | 0.125 (≈ 0.155 µM) | – | 0.5 (≈ 0.62 µM) | – | 16 (≈ 19.8 µM) | > 16 | 0.5 (≈ 0.62 µM) | 16 (≈ 19.8 µM) | 16 (≈ 19.8 µM) | – | 0.125 (≈ 0.155 µM) | 0.5 (≈ 0.62 µM) | > 16 | 1 (≈ 1.24 µM) | 16 (≈ 19.8 µM)
CC[C@H]1OC(=O)[C@H](C)C(=O)[C@H](C)[C@@H](O[C@@H]2O[C@H](C)C[C@H](N(C)C)[C@H]2O)[C@@](C)(OC)C[C@@H](C)C(=O)[C@H](C)[C@H]2N(CCCSc3nc4ccccc4[nH]3)C(=O)O[C@]12C | – | – | 0.016 (≈ 0.0199 µM) | 0.016 (≈ 0.0199 µM) | – | 0.062 (≈ 0.0772 µM) | – | 2 (≈ 2.49 µM) | > 16 | 0.062 (≈ 0.0772 µM) | 2 (≈ 2.49 µM) | 4 (≈ 4.98 µM) | – | 0.016 (≈ 0.0199 µM) | 0.125 (≈ 0.156 µM) | > 16 | 0.125 (≈ 0.156 µM) | 2 (≈ 2.49 µM)
CC[C@H]1OC(=O)[C@H](C)C(=O)[C@H](C)[C@@H](O[C@@H]2O[C@H](C)C[C@H](N(C)C)[C@H]2O)[C@@](C)(OC)C[C@@H](C)C(=O)[C@H](C)[C@H]2N(CCCSc3nc(-c4ccccc4)c(-c4ccccc4)o3)C(=O)O[C@]12C | – | – | 0.5 (≈ 0.552 µM) | 1 (≈ 1.1 µM) | – | 4 (≈ 4.41 µM) | – | > 16 | > 16 | 4 (≈ 4.41 µM) | > 16 | > 16 | – | 0.5 (≈ 0.552 µM) | 4 (≈ 4.41 µM) | > 16 | 2 (≈ 2.21 µM) | > 16
CC[C@H]1OC(=O)[C@H](C)C(=O)[C@H](C)[C@@H](O[C@@H]2O[C@H](C)C[C@H](N(C)C)[C@H]2O)[C@@](C)(OC)C[C@@H](C)C(=O)[C@H](C)[C@H]2N(CCCSc3ccccn3)C(=O)O[C@]12C | – | – | 0.016 (≈ 0.0209 µM) | 0.016 (≈ 0.0209 µM) | – | 0.125 (≈ 0.164 µM) | – | 8 (≈ 10.5 µM) | > 16 | 0.125 (≈ 0.164 µM) | 4 (≈ 5.24 µM) | 8 (≈ 10.5 µM) | – | 0.016 (≈ 0.0209 µM) | 0.125 (≈ 0.164 µM) | > 16 | 0.125 (≈ 0.164 µM) | 8 (≈ 10.5 µM)
CC[C@H]1OC(=O)[C@H](C)C(=O)[C@H](C)[C@@H](O[C@@H]2O[C@H](C)C[C@H](N(C)C)[C@H]2O)[C@@](C)(OC)C[C@@H](C)C(=O)/C(C)=C/[C@]1(C)OC(=O)NCCCSc1nc2cc([N+](=O)[O-])ccc2[nH]1 | – | – | 0.125 (≈ 0.147 µM) | 0.125 (≈ 0.147 µM) | – | 1 (≈ 1.18 µM) | – | > 16 | > 16 | 1 (≈ 1.18 µM) | > 16 | 16 (≈ 18.9 µM) | – | 0.125 (≈ 0.147 µM) | 1 (≈ 1.18 µM) | > 16 | 1 (≈ 1.18 µM) | 16 (≈ 18.9 µM)
